Series [1] has as its target T1, Prostaglandin G/H synthase 2 (Homo sapiens, UniProt P35354).
T1 sequence (P35354 whole entry): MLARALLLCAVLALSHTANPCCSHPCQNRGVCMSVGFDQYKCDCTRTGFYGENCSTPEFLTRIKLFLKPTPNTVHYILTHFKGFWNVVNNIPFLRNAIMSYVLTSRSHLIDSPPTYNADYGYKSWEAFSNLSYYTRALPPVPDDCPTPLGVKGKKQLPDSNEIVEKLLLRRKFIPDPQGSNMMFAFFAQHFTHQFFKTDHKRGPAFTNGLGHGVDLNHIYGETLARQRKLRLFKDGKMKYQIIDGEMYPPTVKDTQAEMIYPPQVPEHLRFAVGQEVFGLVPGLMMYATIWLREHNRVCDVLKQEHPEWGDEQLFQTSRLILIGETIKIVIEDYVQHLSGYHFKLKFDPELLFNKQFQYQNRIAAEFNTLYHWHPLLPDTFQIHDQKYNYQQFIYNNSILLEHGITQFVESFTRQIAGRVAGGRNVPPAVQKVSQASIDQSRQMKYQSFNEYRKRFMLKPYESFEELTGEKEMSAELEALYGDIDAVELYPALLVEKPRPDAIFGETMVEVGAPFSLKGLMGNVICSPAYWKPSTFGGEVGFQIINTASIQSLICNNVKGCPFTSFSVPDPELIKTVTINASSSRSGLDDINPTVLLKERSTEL
The class given is tissue-based, Blood.

Series [2] has as its target Prostaglandin G/H synthase 1 (Homo sapiens, UniProt P23219).
The species named for series [3] is Homo sapiens. Kind of series: Selectivity ratio of IC50 for human COX1 to IC50 for human COX2. An outline of the steps:
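Human whole blood, each compound tested in triplicate at 0.01–100 µmol/L final, vehicle DMSO. COX-1: blood preincubated 15 min at 37 °C, stimulated with calcium ionophore A-23,187 for 15 min, serum TXB2 by EIA. COX-2: heparinized blood preincubated 15 min, then LPS (100 µg/mL final, E. coli B4) for 24 h at 37 °C, plasma PGE2 by EIA. Ratio taken as IC50 COX-1/IC50 COX-2.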

The nature of series [4]: Dissociation constant, pKa by sulfonamide/sulfonamidate equilibrium. The class given is physicochemical. An outline of the steps:
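pKa was determined by UV spectrophotometry, to assign each compound's ionic state at pH 7.4.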

Series [5] is described as follows: Dissociation constant, pKa by pyridinium/pyridine equilibrium. The class given is physicochemical. An outline of the steps: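 Ionisation constant measured by UV spectrophotometry.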
Series [6] has as its system Rattus norvegicus. Kind of series: Antiinflammatory activity against carrageenan-induced oedema in Wistar rat paw at 3 mg/kg, ip after 3 hrs relative to control. The class given is functional. The settings on record: route intraperitoneal. An outline of the steps: (§1)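 Wistar rats (250 g) got the drug ip from a 10 mg/mL DMSO solution. 1 h later, 0.1 mL of 1% λ-carrageenan was injected into the plantar region of the right paw. After 3 h the rats were euthanized with nembutal (100 mg/kg), and paws were cut at the ankle and weighed. Swelling inhibition is given as % vs the control group (6 rats/group, mean ± SEM).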
In general terms: The carrageenan paw model is a standard test of acute inflammation.

The subject of series [7] is Rattus norvegicus. Kind of series: Antiinflammatory activity against carrageenan-induced oedema in Wistar rat paw at 10 mg/kg, ip after 3 hrs relative to control. The settings on record: route intraperitoneal. The class given is functional. An outline of the steps:
as §1

The subject of series [8] is Rattus norvegicus. Kind of series: Antiinflammatory activity against carrageenan-induced oedema in Wistar rat paw at 30 mg/kg, ip after 3 hrs relative to control. The class given is functional. The settings on record: route intraperitoneal. An outline of the steps: as §1
The test system of series [9] is Rattus norvegicus. Kind of series: Lethality in Wistar rat at 30 mg/kg, ip in carrageenan-induced paw oedema model. The class given is functional, organism-based. Also noted: dose 30 mg/kg. An outline of the steps:
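Wistar rats (250 g) were dosed ip from a 10 mg/mL DMSO solution, 1 h before 0.1 mL of 1% λ-carrageenan in the right hind paw. Deaths were noted over the following 3 h paw-oedema period in groups of six rats.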

Calls of active or inactive are those of the source. The calls are words filed in the database; no cut-off is given here.

Chain of Prostaglandin G/H synthase 1 (P23219 whole entry): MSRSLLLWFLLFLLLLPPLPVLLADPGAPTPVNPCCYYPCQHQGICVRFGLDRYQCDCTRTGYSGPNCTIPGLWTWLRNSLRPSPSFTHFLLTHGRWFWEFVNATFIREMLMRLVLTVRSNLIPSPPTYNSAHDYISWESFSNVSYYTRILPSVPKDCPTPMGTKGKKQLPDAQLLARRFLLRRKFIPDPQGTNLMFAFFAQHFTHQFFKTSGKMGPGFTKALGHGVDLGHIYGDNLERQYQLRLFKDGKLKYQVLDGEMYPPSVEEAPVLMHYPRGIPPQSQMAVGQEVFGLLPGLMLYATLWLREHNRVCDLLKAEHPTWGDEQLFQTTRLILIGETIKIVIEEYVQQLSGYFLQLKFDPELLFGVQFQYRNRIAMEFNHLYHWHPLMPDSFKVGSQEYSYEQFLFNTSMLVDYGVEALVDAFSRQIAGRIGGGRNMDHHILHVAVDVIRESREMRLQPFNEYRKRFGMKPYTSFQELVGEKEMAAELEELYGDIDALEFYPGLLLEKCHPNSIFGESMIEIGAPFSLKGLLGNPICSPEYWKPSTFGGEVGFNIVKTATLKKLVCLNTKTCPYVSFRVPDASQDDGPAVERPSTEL

On to `CS(=O)(=O)Nc1ccncc1S(=O)(=O)c1ccccc1`, for which the 50% inhibitory concentration (IC50) in series [1] and in [2] was greater than 100000 nM in each case.

Consider `O=S(=O)(Nc1ccncc1Sc1ccccc1)C(F)(F)F`, for which the IC50 – broadly, the concentration that inhibits the measured activity by half – in series [1] amounted to 530 nM; in series [2], 410 nM. The Ratio IC50 in [3] was 0.78. For the same compound, the pKa – broadly, the pH at which an ionisable group is half protonated – in series [4] is less than 1; in series [5], 6.54.

On to `O=S(=O)(Nc1ccncc1Oc1ccc(Cl)cc1)C(F)(F)F`, for which the values for the IC50 in series [1] and in series [2] were 1530 nM and 360 nM, respectively. Besides, the Ratio IC50 in [3] amounted to 0.24. Also, the pKa in series [4] is less than 1; in series [5] it was 6.71.

Take `CS(=O)(=O)Nc1ccncc1Oc1ccccc1Cl`: the IC50 stood at 130 nM in series [1] and 1030 nM in series [2]. The Ratio IC50 in [3] worked out at 7.92. Further, the inhibition in vivo (usually the drop in the measured response relative to a control, in per cent) at 3 mg/kg in [6] was found to be 9.47%. In [7], the inhibition in vivo at 10 mg/kg was determined as 37.5%. This compound yielded an inhibition in vivo at 30 mg/kg in series [8] of 62.8%.

For the compound `CCS(=O)(=O)Nc1ccncc1Oc1ccccc1`, the 50% inhibitory concentration (IC50) in series [1] came out at 14100 nM; in series [2], 5340 nM. Besides, the Ratio IC50 in series [3] turned out to be 0.38.

`CCCS(=O)(=O)Nc1ccncc1Oc1ccc(Cl)cc1`: the IC50 came to 9690 nM in [1] and 2300 nM in series [2]. For the same compound, the Ratio IC50 in series [3] was 0.24.

As for `CS(=O)(=O)Nc1ccncc1Oc1ccc(Cl)cc1Cl`, the IC50 was 120 nM in series [1] and 620 nM in series [2]. For the same compound, the Ratio IC50 in series [3] was 5.15. Besides, in series [6], 3 mg/kg produced 20.9% inhibition in vivo. This compound registered an inhibition in vivo at 10 mg/kg in series [7] of 15.8%. The same compound returned an inhibition in vivo at 30 mg/kg in [8] of 32.7%. Further, the pKa in series [4] was less than 4; in [5] it was 7.81.

On to `COc1ccc(Oc2cnccc2NS(C)(=O)=O)cc1`, for which the half-inhibitory concentration (IC50) was determined as 2360 nM in [1] and 1810 nM in series [2]. Moreover, in [3], the Ratio IC50 is 0.76.

On to `O=S(=O)(Nc1ccncc1Oc1ccccc1Cl)C(F)(F)F`, for which the IC50 in [1] was determined as 150 nM; in series [2], 270 nM. The Ratio IC50 in series [3] came out at 1.74.

For the compound `COc1ccc(Oc2cnccc2NS(=O)(=O)C(F)(F)F)cc1`, the results for the IC50 in series [1] and in [2] were 440 nM and 260 nM, respectively. The Ratio IC50 in series [3] amounted to 0.59.

Turning to `CS(=O)(=O)Nc1ccncc1Oc1cccc(Cl)c1`, the half-maximal inhibitory concentration (IC50) turned out to be 1990 nM in [1] and 10900 nM in series [2]. For the same compound, in series [3], the Ratio IC50 was determined as 5.45. The same compound had an inhibition in vivo at 3 mg/kg in series [6] of 10.9%. For the same compound, the inhibition in vivo at 10 mg/kg in series [7] came to 21%. The result in [9] was Active. Moreover, the pKa in series [4] is less than 4; in series [5], 7.74.

As for `CS(=O)(=O)Nc1ccncc1Oc1cc(Cl)cc(Cl)c1`, the IC50 in [1] and in series [2] was greater than 100000 nM in each case. At 3 mg/kg the inhibition in vivo in series [6] was 18%. This compound displayed an inhibition in vivo at 10 mg/kg in series [7] of 18%. For the same compound, in series [8], the inhibition in vivo at 30 mg/kg came out at 21.3%.

As to `O=S(=O)(Nc1ccncc1Nc1ccccc1)C(F)(F)F`, the IC50 came out at 90 nM in series [1] and 180 nM in series [2]. The Ratio IC50 in series [3] was 2.03. In addition, in [6], the inhibition in vivo at 3 mg/kg came to 22.7%. Besides, the inhibition in vivo at 10 mg/kg in series [7] was found to be 34.5%. In series [8], this compound yielded an inhibition in vivo at 30 mg/kg of 44%.

In the case of `CN(c1ccccc1)c1cnccc1NS(=O)(=O)C(F)(F)F`, the values for the IC50 in [1] and in series [2] were 47600 nM and 4630 nM, respectively. The Ratio IC50 in series [3] stood at 0.097.

Turning to `O=S(=O)(Nc1ccncc1Oc1ccc(Br)cc1)C(F)(F)F`, the values for the IC50 in series [1] and in series [2] were 13800 nM and 240 nM, respectively. Moreover, in series [3], the Ratio IC50 was found to be 0.02. The same compound displayed an inhibition in vivo at 3 mg/kg in series [6] of 5%. Also, the inhibition in vivo at 10 mg/kg in [7] was found to be 8.33%. In series [8], this compound returned an inhibition in vivo at 30 mg/kg of 36.7%.

`O=S(=O)(Nc1ccncc1Oc1cccc(Cl)c1)C(F)(F)F`: the IC50 was greater than 100000 nM in series [1] and 2270 nM in [2].

Compound `CS(=O)(=O)Nc1ccc([N+](=O)[O-])cc1Oc1ccccc1` [NIMESULIDE] came in with an inhibition in vivo at 3 mg/kg in series [6] of 23.7%. For the same compound, the inhibition in vivo at 10 mg/kg in series [7] stood at 40.2%. Further, 30 mg/kg produced 44.3% inhibition in vivo in series [8].

Take `O=S(=O)(c1ccccc1)c1cnccc1NS(=O)(=O)C(F)(F)F`: the IC50 in series [1] and in series [2] was greater than 100000 nM throughout. Besides, the pKa in [4] was less than 1; in [5], 5.3.

For `CCS(=O)(=O)Nc1ccncc1Oc1ccc(Cl)cc1`, the half-maximal inhibitory concentration (IC50) in [1] amounted to 3280 nM; in series [2], 2440 nM. In addition, the Ratio IC50 in series [3] is 0.75. The pKa is less than 4 in series [4] and 7.98 in series [5].

Regarding `O=S(=O)(Nc1ccncc1Oc1ccc(Cl)cc1Cl)C(F)(F)F`, the IC50 in series [1] stood at 2550 nM; in series [2] it was 1370 nM. Besides, the Ratio IC50 in series [3] was determined as 0.54.

For the compound `O=S(=O)(Nc1ccncc1Oc1cc(Cl)cc(Cl)c1)C(F)(F)F`, the IC50 in [1] and in series [2] was greater than 100000 nM each time.

Regarding `CS(=O)(=O)Nc1ccncc1Oc1ccc(Cl)cc1`, the IC50 in series [1] came to 1870 nM; in [2], 1450 nM. The Ratio IC50 in series [3] turned out to be 0.77. The compound also registered an inhibition in vivo at 3 mg/kg in series [6] of 28.7%. At 10 mg/kg the inhibition in vivo in series [7] was 35.1%. Moreover, in series [9], the outcome was Active. Besides, the results for the pKa in series [4] and in series [5] were less than 4 and 7.97, respectively.

On to `CCCS(=O)(=O)Nc1ccncc1Oc1ccccc1`, for which the IC50 in [1] is greater than 100000 nM; in series [2], 18400 nM.

Consider `O=S(=O)(Nc1ccncc1[S+]([O-])c1ccccc1)C(F)(F)F` (stereo not drawn), for which the IC50 was greater than 100000 nM in series [1] and 25600 nM in [2]. Also, the pKa in [4] was less than 1; in [5], 5.69.

In [6], `O=S(=O)(Nc1ccncc1Oc1ccccc1)C(F)(F)F` showed an inhibition in vivo at 3 mg/kg of 10.9%. Also, the inhibition in vivo at 10 mg/kg in series [7] stood at 26%. The inhibition in vivo at 30 mg/kg in [8] is 46.4%. The pKa in [4] is less than 1; in series [5], 6.81.

In the case of `CS(=O)(=O)Nc1ccncc1Oc1ccccc1`, the figures for the IC50 in series [1] and in series [2] were greater than 100000 nM and 410 nM, respectively. In series [9], the outcome was Active. Also, the pKa in series [4] was found to be 2.98; in series [5] it was 8.13.

As to `CS(=O)(=O)Nc1ccncc1Sc1ccccc1`, the IC50 in [1] is 1190 nM; in series [2], 3620 nM. For the same compound, the Ratio IC50 in [3] came to 3.05. Moreover, at 3 mg/kg the inhibition in vivo in [6] was 7.44%. The inhibition in vivo at 10 mg/kg in series [7] worked out at 40.7%. The result in series [9] was Active.

Take `CS(=O)(=O)Nc1ccncc1Oc1ccc(Br)cc1`: the IC50 is 7600 nM in [1] and 1410 nM in series [2]. In series [3], the Ratio IC50 was determined as 0.18. Besides, the pKa in series [4] is less than 4; in series [5], 7.86.

Source of the values: ChEMBL document CHEMBL1149303 (J Med Chem, 2004).
